Measurements reported in ChEMBL document CHEMBL2057201, “New CD1d agonists: synthesis and biological activity of 6″-triazole-substituted α-galactosyl ceramides” (Bioorg Med Chem Lett, 2012).
The source made the active and inactive calls. The calls are words filed in the database; no cut-off is given here.

What was measured:
iNKT = assay: Immunomodulatory activity in mouse iNKT DN3A4-1.2 cells assessed as stimulation of IL2 production after 24 hrs by ELISA
Mus musculus [1] = assay: Immunomodulatory activity in ip dosed C57BL/6 mouse assessed as stimulation of IL4 production after 2 hrs; format: functional, organism-based
Procedure, shortened: (§1)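 C57BL/6 mice received the glycolipids by intraperitoneal injection. Cytokines were measured in serum: IL-4 at 2 h and IFN-γ at 24 h after injection.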

Mus musculus [2] = assay: Immunomodulatory activity in ip dosed C57BL/6 mouse assessed as stimulation of IFNgamma production after 24 hrs; format: functional, organism-based
Procedure, shortened: as §1

Mus musculus [3] = assay: Immunomodulatory activity in ip dosed C57BL/6 mouse assessed as stimulation of IL4 production after 2 hrs
Mus musculus [4] = assay: Immunomodulatory activity in ip dosed C57BL/6 mouse assessed as stimulation of IFNgamma production after 24 hrs

Compound	Activity (iNKT)	Activity (Mus musculus [1])	Activity (Mus musculus [2])	Activity (Mus musculus [3])	Activity (Mus musculus [4])
CCCCCCCCCCCCCCCCCCCCCCCCCC(=O)N[C@@H](CO[C@H]1O[C@H](Cn2nnc3ccccc32)[C@H](O)[C@H](O)[C@H]1O)[C@H](O)[C@H](O)CCCCCCCCCCCCCC	Active				
CCCCCCCCCCCCCCCCCCCCCCCCCC(=O)N[C@@H](CO[C@H]1O[C@H](Cn2cc(CCCCCCCCCCCC)nn2)[C@H](O)[C@H](O)[C@H]1O)[C@H](O)[C@H](O)CCCCCCCCCCCCCC		Active	Active	Active	Active
CCCCCCCCCCCCCCCCCCCCCCCCCC(=O)N[C@@H](CO[C@H]1O[C@H](Cn2nnc(-c3ccccc3)c2-c2ccccc2)[C@H](O)[C@H](O)[C@H]1O)[C@H](O)[C@H](O)CCCCCCCCCCCCCC	Active				
CCCCCCCCCCCCCCCCCCCCCCCCCC(=O)N[C@@H](CO[C@H]1O[C@H](Cn2cc(COCCOCCOCCOCCOCCOCCOCCOCCOC)nn2)[C@H](O)[C@H](O)[C@H]1O)[C@H](O)[C@H](O)CCCCCCCCCCCCCC	Active	Active	Active	Active	Active
CCCCCCCCCCCCCCCCCCCCCCCCCC(=O)N[C@@H](CO[C@H]1O[C@H](Cn2nncc2-c2ccccc2)[C@H](O)[C@H](O)[C@H]1O)[C@H](O)[C@H](O)CCCCCCCCCCCCCC	Active	Active		Active	
CCCCCCCCCCCCCCCCCCCCCCCCCC(=O)N[C@@H](CO[C@H]1O[C@H](Cn2cc(-c3ccccc3)nn2)[C@H](O)[C@H](O)[C@H]1O)[C@H](O)[C@H](O)CCCCCCCCCCCCCC	Active				
CCCCCCCCCCCCCCCCCCCCCCCCCC(=O)N[C@@H](CO[C@H]1O[C@H](Cn2cc(CCCCCCCC)nn2)[C@H](O)[C@H](O)[C@H]1O)[C@H](O)[C@H](O)CCCCCCCCCCCCCC	Active	Active	Active	Active	Active
CCCCCCCCCCCCCCCCCCCCCCCCCC(=O)N[C@@H](CO[C@H]1O[C@H](CN=[N+]=[N-])[C@H](O)[C@H](O)[C@H]1O)[C@H](O)[C@H](O)CCCCCCCCCCCCCC	Active		Active		Active
